Legend:
[1] = biological target: T1, Adrenergic receptor alpha-1 (Rattus norvegicus, UniProt P15823+P23944+P43140); experiment: Displacement of [3H]-Prazosin from alpha1 adrenergic receptor in rat brain cerebral cortex membranes by liquid scintillation counting analysis; format: cell membranes, Membrane
T1 sequence (P15823 whole entry): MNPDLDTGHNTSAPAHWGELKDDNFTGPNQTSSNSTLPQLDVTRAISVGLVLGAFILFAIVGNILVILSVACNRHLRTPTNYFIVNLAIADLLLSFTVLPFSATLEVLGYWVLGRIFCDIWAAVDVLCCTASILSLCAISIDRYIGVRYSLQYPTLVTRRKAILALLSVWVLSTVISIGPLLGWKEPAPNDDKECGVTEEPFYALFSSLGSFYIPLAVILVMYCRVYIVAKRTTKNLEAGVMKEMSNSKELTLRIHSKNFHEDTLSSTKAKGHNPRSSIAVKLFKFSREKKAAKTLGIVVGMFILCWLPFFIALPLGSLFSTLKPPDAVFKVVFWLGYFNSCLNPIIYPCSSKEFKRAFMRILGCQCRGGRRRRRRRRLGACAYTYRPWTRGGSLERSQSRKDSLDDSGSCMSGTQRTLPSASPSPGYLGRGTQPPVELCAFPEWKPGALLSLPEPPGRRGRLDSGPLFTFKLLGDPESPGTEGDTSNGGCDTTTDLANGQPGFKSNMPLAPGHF
T1 sequence (P23944 whole entry): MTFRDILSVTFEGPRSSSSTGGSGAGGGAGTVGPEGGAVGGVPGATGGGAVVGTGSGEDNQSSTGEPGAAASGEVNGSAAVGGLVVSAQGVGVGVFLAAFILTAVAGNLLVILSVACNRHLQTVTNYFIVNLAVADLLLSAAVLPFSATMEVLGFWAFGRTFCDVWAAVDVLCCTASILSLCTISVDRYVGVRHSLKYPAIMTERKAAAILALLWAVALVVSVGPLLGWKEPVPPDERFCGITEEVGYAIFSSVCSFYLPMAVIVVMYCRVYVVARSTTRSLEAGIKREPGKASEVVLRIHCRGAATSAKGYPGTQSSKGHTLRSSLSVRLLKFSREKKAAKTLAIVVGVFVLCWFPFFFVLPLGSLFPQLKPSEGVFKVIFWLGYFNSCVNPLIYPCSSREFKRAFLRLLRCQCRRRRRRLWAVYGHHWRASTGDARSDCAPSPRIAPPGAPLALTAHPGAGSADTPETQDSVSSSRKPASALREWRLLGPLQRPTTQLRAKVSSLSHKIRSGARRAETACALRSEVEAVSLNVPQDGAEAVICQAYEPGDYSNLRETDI
T1 sequence (P43140 whole entry): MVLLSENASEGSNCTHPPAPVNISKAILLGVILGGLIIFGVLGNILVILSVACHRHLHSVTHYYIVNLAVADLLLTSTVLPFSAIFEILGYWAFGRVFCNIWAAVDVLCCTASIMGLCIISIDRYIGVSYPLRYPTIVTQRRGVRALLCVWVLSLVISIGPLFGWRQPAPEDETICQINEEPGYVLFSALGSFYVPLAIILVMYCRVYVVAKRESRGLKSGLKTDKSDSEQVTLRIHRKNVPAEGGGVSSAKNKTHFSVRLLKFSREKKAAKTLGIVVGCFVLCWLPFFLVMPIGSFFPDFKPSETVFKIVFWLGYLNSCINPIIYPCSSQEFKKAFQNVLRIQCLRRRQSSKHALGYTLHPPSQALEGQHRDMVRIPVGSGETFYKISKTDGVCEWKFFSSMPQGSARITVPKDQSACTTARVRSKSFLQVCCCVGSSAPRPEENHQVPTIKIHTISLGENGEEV
In short: (§1)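 Rat cerebral cortex homogenized in ice-cold 50 mM Tris–HCl (pH 7.6), spun at 20,000 g for 20 min (0–4 °C), resuspended and spun again. Membranes incubated with 0.2 nM [3H]-prazosin (α1) or 2 nM [3H]-clonidine (α2) and seven to eight compound concentrations (10^-11 to 10^-4 M). Non-specific binding defined with 10 µM phentolamine (prazosin) or 10 µM clonidine (clonidine). Ended by GF/C filtration, counted by liquid scintillation. Run in duplicate; Ki from two independent experiments.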

Rattus norvegicus [2] = organism: Rattus norvegicus; experiment: Selectivity ratio of Ki for alpha2 adrenergic receptor in rat brain cerebral cortex membranes to Ki for alpha1 adrenergic receptor in rat brain cerebral cortex membranes; format: cell membranes; in short: as §1
[3] = biological target: T2, Adrenergic receptor alpha-2 (Rattus norvegicus, UniProt P22086+P19328+P22909); experiment: Displacement of [3H]-Clonidine from alpha2 adrenergic receptor in rat brain cerebral cortex membranes by liquid scintillation counting analysis; format: cell membranes, Membrane; in short: as §1
T2 sequence (P22086 whole entry): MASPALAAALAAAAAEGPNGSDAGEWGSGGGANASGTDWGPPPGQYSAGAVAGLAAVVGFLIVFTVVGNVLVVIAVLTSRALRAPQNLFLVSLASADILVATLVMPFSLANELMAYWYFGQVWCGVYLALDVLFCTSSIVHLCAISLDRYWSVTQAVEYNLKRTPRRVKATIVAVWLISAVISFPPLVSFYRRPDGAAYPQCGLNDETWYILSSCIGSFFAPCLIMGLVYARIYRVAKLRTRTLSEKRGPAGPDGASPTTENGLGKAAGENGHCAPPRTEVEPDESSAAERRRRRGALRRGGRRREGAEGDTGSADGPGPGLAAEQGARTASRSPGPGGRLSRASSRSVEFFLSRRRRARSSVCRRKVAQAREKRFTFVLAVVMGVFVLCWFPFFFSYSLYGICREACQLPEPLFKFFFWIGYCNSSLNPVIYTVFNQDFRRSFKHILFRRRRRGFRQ
T2 sequence (P19328 whole entry): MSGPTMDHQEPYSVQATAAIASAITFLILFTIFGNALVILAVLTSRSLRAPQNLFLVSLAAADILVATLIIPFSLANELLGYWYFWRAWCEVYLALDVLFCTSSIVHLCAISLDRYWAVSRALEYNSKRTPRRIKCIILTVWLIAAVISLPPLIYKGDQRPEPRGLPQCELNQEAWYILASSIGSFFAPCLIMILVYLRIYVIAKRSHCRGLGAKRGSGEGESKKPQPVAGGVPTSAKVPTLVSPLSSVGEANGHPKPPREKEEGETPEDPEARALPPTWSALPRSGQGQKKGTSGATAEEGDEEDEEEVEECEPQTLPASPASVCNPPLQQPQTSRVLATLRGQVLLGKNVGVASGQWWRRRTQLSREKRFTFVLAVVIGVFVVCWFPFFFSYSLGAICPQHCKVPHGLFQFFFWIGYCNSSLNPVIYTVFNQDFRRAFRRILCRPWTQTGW
T2 sequence (P22909 whole entry): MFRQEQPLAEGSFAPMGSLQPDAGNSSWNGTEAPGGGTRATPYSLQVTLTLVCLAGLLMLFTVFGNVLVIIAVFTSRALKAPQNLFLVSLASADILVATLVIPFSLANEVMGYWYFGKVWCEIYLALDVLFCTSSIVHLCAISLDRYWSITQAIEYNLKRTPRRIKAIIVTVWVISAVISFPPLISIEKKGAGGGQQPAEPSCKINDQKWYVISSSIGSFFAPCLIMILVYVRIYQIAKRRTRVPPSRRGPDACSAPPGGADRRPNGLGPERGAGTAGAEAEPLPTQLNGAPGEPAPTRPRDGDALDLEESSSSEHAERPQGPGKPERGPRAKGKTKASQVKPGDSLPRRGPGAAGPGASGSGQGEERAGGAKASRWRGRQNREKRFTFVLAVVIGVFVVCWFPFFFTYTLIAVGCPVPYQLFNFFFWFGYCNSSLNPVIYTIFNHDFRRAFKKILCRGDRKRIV

Rattus norvegicus [4] = experiment: Hypotensive activity in normotensive anesthetized Wistar rat assessed as decrease in diastolic blood pressure at 2 mg/kg, iv administered as single dose measured 60 mins post dose relative to control; format: functional; details: 1 h
In short: (§2)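 Male Wistar rats (200–250 g), groups of six, anaesthetized with thiopental 70 mg/kg ip. Left carotid artery cannulated with heparinized saline-filled tubing for pressure recording. Compounds dissolved in water and given once iv. Blood pressure taken at 0 min (control) and over 60 min afterward. Data as mean ± SEM, analysed by one-way ANOVA with Dunnett's test against 0 min.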

[5] = biological target: T3, Alpha-1B adrenergic receptor (Homo sapiens, UniProt P35368); experiment: Intrinsic activity at human alpha1B adrenergic receptor expressed in CHOK1 cells co-expressing aequorin assessed as inhibition of agonist induced calcium mobilization preincubated for 15 mins followed by agonist addition measured for 20 secs in presence of coelenterazine H by luminescence assay; format: cell-based, CHO-K1
T3 sequence (P35368 whole entry): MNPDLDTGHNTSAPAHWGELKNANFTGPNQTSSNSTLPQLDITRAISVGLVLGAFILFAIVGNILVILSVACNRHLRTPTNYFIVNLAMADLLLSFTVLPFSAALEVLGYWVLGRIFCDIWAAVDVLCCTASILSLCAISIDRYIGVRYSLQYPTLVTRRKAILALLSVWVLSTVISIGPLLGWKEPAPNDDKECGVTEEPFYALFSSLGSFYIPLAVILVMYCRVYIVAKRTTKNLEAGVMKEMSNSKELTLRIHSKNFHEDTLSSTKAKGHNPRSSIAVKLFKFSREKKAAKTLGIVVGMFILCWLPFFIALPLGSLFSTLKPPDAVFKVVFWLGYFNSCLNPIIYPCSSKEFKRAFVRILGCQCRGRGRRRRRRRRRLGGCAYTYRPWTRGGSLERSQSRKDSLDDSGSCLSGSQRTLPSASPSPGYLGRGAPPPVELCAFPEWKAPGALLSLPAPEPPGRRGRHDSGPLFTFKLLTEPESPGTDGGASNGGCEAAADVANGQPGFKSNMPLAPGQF
In short: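 Frozen ready-to-use cells stably expressing α1B receptor and aequorin, resuspended in assay buffer with 5 µM coelenterazine h and rotated overnight at rt in the dark. Diluted to 5000 cells/20 µL. Agonist mode: cells injected onto ligands, light recorded 20 s. Antagonist mode: 15 min with compound at room temperature, then agonist at 3× EC80 final, light recorded 20 s. Mean EC50 from three experiments.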

Rattus norvegicus [6] = experiment: Hypotensive activity in normotensive anesthetized Wistar rat assessed as decrease in systolic blood pressure at 2 mg/kg, iv administered as single dose measured 60 mins post dose relative to control; format: functional; details: 1 h; in short: as §2

SMILES	Ki [1] [nM]	Ratio Ki (Rattus norvegicus [2])	Ki [3] [nM]	inhibition in vivo at 2 mg/kg (Rattus norvegicus [4]) [%]	EC50 [5] [nM]	inhibition in vivo at 2 mg/kg (Rattus norvegicus [6]) [%]
CC(C)Oc1ccccc1OCCN1CCC(NS(=O)(=O)c2cccc(Cl)c2F)CC1	131	1	188			
CC(C)Oc1ccccc1OCCN1CC[C@H](NS(=O)(=O)c2cc(Cl)ccc2F)C1	242	> 41	> 10000			
CC(C)Oc1ccccc1OCCN1CC[C@@H](NS(=O)(=O)c2cccc(Cl)c2F)C1	176	2	378			
CC(C)Oc1ccccc1OCCN1CCC(CNS(=O)(=O)c2ccc(F)cc2)CC1	77	5	416			
CC(C)Oc1ccccc1OCCN1CC[C@H](NS(=O)(=O)c2cccc(Cl)c2F)C1	92	> 109	> 10000			
CC(C)Oc1ccccc1OCCN1CCC(NS(=O)(=O)c2cccc3cccnc23)CC1	73	3	194			
CC(C)Oc1ccccc1OCCN1CCC(CNS(=O)(=O)c2cncc3ccccc23)CC1	67	9	578			
COc1ccccc1OCCN1CC[C@@H](NS(=O)(=O)c2cc(Cl)ccc2F)C1	289	8	2354			
COc1ccccc1OCCN1CCC(NS(=O)(=O)c2cc(Cl)ccc2F)CC1	34	4	129			
CC(C)Oc1ccccc1OCCN1CC[C@@H](NS(=O)(=O)c2cc(Cl)ccc2F)C1	106	4	398			
CC(C)Oc1ccccc1OCCN1CCC(NS(=O)(=O)c2cc(Cl)ccc2F)CC1	118	3	293			
COc1ccccc1OCCN1CC[C@H](NS(=O)(=O)c2cccc(Cl)c2F)C1	348	> 29	> 10000			
COc1ccccc1OCCN1CC[C@H](NS(=O)(=O)c2cc(Cl)ccc2F)C1	214		> 10000			
COc1ccccc1OCCN1CC[C@@H](NS(=O)(=O)c2cccc(Cl)c2F)C1	241	8	1944			
COc1ccccc1OCCN1CCC(NS(=O)(=O)c2cccc3cccnc23)CC1	93	1	131			
CC(C)Oc1ccccc1OCCN1CCC(CNS(=O)(=O)c2cc(Cl)ccc2F)CC1	133	7	870			
CCOc1ccccc1OCCN[C@H](C)Cc1ccc(OC)c(S(N)(=O)=O)c1 [TAMSULOSIN]				11 to 18	0.13	11 to 17

— ChEMBL document CHEMBL3861996, “Arylsulfonamide derivatives of (aryloxy)ethyl pyrrolidines and piperidines as α1-adrenergic receptor antagonist with uro-selective activity” (Bioorg Med Chem, 2016)
